According to ChEMBL document CHEMBL1781959, “Synthesis and in vitro antitumor activity of substituted quinazoline and quinoxaline derivatives: search for anticancer agent” (Eur J Med Chem, 2011):

Columns and labels:
Type in all cases: functional
KM12 = test: Anticancer activity against human KM12 cells assessed as cell growth promotion at 10^-5 M after 48 hrs by SRB assay relative to control
SF-539 = test: Anticancer activity against human SF539 cells assessed as cell growth promotion at 10^-5 M after 48 hrs by SRB assay relative to control
MDA-MB-435 = test: Anticancer activity against human MDA-MB-435 cells assessed as cell growth promotion at 10^-5 M after 48 hrs by SRB assay relative to control
CCRF-CEM = test: Anticancer activity against human CCRF-CEM cells assessed as cell growth promotion at 10^-5 M after 48 hrs by SRB assay relative to control
UACC-257 = test: Anticancer activity against human UACC257 cells assessed as cell growth promotion at 10^-5 M after 48 hrs by SRB assay relative to control
NCI-H460 = test: Anticancer activity against human NCI-H460 cells assessed as cell growth promotion at 10^-5 M after 48 hrs by SRB assay relative to control
PC-3 = test: Anticancer activity against human PC3 cells assessed as cell growth promotion at 10^-5 M after 48 hrs by SRB assay relative to control
UO-31 = test: Anticancer activity against human UO31 cells assessed as cell growth promotion at 10^-5 M after 48 hrs by SRB assay relative to control
UACC-62 = test: Anticancer activity against human UACC62 cells assessed as cell growth promotion at 10^-5 M after 48 hrs by SRB assay relative to control
NCI-H23 = test: Anticancer activity against human NCI-H23 cells assessed as cell growth promotion at 10^-5 M after 48 hrs by SRB assay relative to control
HCT-15 = test: Anticancer activity against human HCT15 cells assessed as cell growth promotion at 10^-5 M after 48 hrs by SRB assay relative to control
SNB-19 = test: Anticancer activity against human SNB19 cells assessed as cell growth promotion at 10^-5 M after 48 hrs by SRB assay relative to control
HCT-116 = test: Anticancer activity against human HCT116 cells assessed as cell growth promotion at 10^-5 M after 48 hrs by SRB assay relative to control
OVCAR-5 = test: Anticancer activity against human OVCAR5 cells assessed as cell growth promotion at 10^-5 M after 48 hrs by SRB assay relative to control
NCI/ADR-RES = test: Anticancer activity against human NCI/ADR-RES cells assessed as cell growth promotion at 10^-5 M after 48 hrs by SRB assay relative to control
M14 = test: Anticancer activity against human M14 cells assessed as cell growth promotion at 10^-5 M after 48 hrs by SRB assay relative to control
MDA-MB-468 = test: Anticancer activity against human MDA-MB-468 cells assessed as cell growth promotion at 10^-5 M after 48 hrs by SRB assay relative to control
TK-10 = test: Anticancer activity against human TK10 cells assessed as cell growth promotion at 10^-5 M after 48 hrs by SRB assay relative to control
NCI-H322M = test: Anticancer activity against human NCI-H322M cells assessed as cell growth promotion at 10^-5 M after 48 hrs by SRB assay relative to control
T47D = test: Anticancer activity against human T47D cells assessed as cell growth promotion at 10^-5 M after 48 hrs by SRB assay relative to control
HL-60(TB) = test: Anticancer activity against human HL-60(TB) cells assessed as cell growth promotion at 10^-5 M after 48 hrs by SRB assay relative to control
Summary of the method: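 NCI-60 single-dose screen: compound at 10^-5 M, 48 h at 37 °C, 5% CO2; cells grown in RPMI 1640 with 5% FBS and 2 mM L-glutamine, pre-incubated 24 h before dosing. Adherent cells fixed with cold TCA; endpoint is sulforhodamine B protein staining. Percent growth of treated cells is reported relative to untreated control.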

MOLT-4 = test: Anticancer activity against human MOLT4 cells assessed as cell growth promotion at 10^-5 M after 48 hrs by SRB assay relative to control
OVCAR-3 = test: Anticancer activity against human OVCAR3 cells assessed as cell growth promotion at 10^-5 M after 48 hrs by SRB assay relative to control
SK-MEL-28 = test: Anticancer activity against human SK-MEL-28 cells assessed as cell growth promotion at 10^-5 M after 48 hrs by SRB assay relative to control
HT-29 = test: Anticancer activity against human HT-29 cells assessed as cell growth promotion at 10^-5 M after 48 hrs by SRB assay relative to control
K562 = test: Anticancer activity against human K562 cells assessed as cell growth promotion at 10^-5 M after 48 hrs by SRB assay relative to control
HOP-62 = test: Anticancer activity against human HOP62 cells assessed as cell growth promotion at 10^-5 M after 48 hrs by SRB assay relative to control
SK-OV-3 = test: Anticancer activity against human SKOV3 cells assessed as cell growth promotion at 10^-5 M after 48 hrs by SRB assay relative to control
A549 = test: Anticancer activity against human A549 cells assessed as cell growth promotion at 10^-5 M after 48 hrs by SRB assay relative to control
SK-MEL-5 = test: Anticancer activity against human SK-MEL-5 cells assessed as cell growth promotion at 10^-5 M after 48 hrs by SRB assay relative to control
LOX IMVI = test: Anticancer activity against human LOXIMVI cells assessed as cell growth promotion at 10^-5 M after 48 hrs by SRB assay relative to control
A498 = test: Anticancer activity against human A498 cells assessed as cell growth promotion at 10^-5 M after 48 hrs by SRB assay relative to control
ACHN = test: Anticancer activity against human ACHN cells assessed as cell growth promotion at 10^-5 M after 48 hrs by SRB assay relative to control
OVCAR-8 = test: Anticancer activity against human OVCAR8 cells assessed as cell growth promotion at 10^-5 M after 48 hrs by SRB assay relative to control
NCI-H226 = test: Anticancer activity against human NCI-H226 cells assessed as cell growth promotion at 10^-5 M after 48 hrs by SRB assay relative to control
[1] = Anticancer activity against human Hs 578T cells assessed as cell growth promotion at 10^-5 M after 48 hrs by SRB assay relative to control
MCF7 = test: Anticancer activity against human MCF7 cells assessed as cell growth promotion at 10^-5 M after 48 hrs by SRB assay relative to control
COLO 205 = test: Anticancer activity against human COLO205 cells assessed as cell growth promotion at 10^-5 M after 48 hrs by SRB assay relative to control

Row | Structure (SMILES) | Activity (KM12) | Activity (SF-539) | Activity (MDA-MB-435) | Activity (CCRF-CEM) | Activity (UACC-257) | Activity (NCI-H460) | Activity (UO-31) | Activity (UACC-62) | Activity (NCI-H23) | Activity (HCT-15) | Activity (SNB-19) | Activity (HCT-116) | Activity (OVCAR-5) | Activity (NCI/ADR-RES) | Activity (M14) | Activity (MDA-MB-468) | Activity (TK-10) | Activity (NCI-H322M) | Activity (T47D) | Activity (HL-60(TB)) | other results
1 | NS(=O)(=O)c1ccc(NC(=O)c2ccccc2NC(=O)c2ccco2)cc1 | 108.4% | 86.82% | 107.2% | 98.87% | 100.1% | 115.5% | 104% | 107% | 110.8% | 105.5% | 110.7% | 109.7% | 99.82% | 111% | 113.1% | 106% | 102% | 119.5% | 103% | 93.06% | Activity (PC-3): 118%; Activity (MOLT-4): 87.33%; Activity (OVCAR-3): 108%; Activity (SK-MEL-28): 107.1%; Activity (HT-29): 99.28%; Activity (K562): 95.39%; Activity (HOP-62): 106%; Activity (SK-OV-3): 110%; Activity (A549): 106.3%; Activity (SK-MEL-5): 108.4%; Activity (LOX IMVI): 101.6%; Activity (A498): -23%; Activity (ACHN): 101%; Activity (OVCAR-8): 103%; Activity (NCI-H226): 114.6%; Activity [1]: 118%; Activity (MCF7): 95.61%
2 | N#Cc1ccc(/C=C/c2ccc(NC(=O)c3ccccc3NC(=O)c3ccco3)cc2)cc1 | 107% | 102% | 108% | 96.43% | 103% | 116% | 84.8% | 99% | 94.62% | 104% | 111% | 103% | 105% | 109% | 112% | 108% | 126% | 102% | 103% | 84.98% | Activity (COLO 205): 124%; Activity (PC-3): 109%; Activity (MOLT-4): 99.1%; Activity (OVCAR-3): 107%; Activity (SK-MEL-28): 113%; Activity (K562): 94.72%; Activity (HOP-62): 111%; Activity (SK-OV-3): 111%; Activity (A549): 101%; Activity (SK-MEL-5): 103%; Activity (LOX IMVI): 109%; Activity (A498): 94.62%; Activity (ACHN): 104%; Activity (OVCAR-8): 106%; Activity (NCI-H226): 107%; Activity [1]: 100%; Activity (MCF7): 98.4%
3 | C(=C\c1nc2ccccc2nc1SCc1nc2ccccc2[nH]1)/c1ccccc1 | 79.7% | 97.75% | 88.93% | 89.58% | 67.72% | 70.22% | 58.6% | 61.37% | 52.23% | 96.13% | 82.87% | 35.79% | 95.41% | 53.22% | 76.83% | 39.93% | 44.74% | 86.4% | 34.6% | 77.83% | Activity (COLO 205): 75.7%; Activity (MOLT-4): 63.07%; Activity (OVCAR-3): 65.02%; Activity (SK-MEL-28): 94.52%; Activity (K562): 61.44%; Activity (HOP-62): 88.3%; Activity (SK-OV-3): 73.61%; Activity (A549): 64.03%; Activity (SK-MEL-5): 17.4%; Activity (LOX IMVI): 56.83%; Activity (A498): 71.11%; Activity (ACHN): 76.83%; Activity (OVCAR-8): 82.17%; Activity (NCI-H226): 65.68%; Activity [1]: 90.1%; Activity (MCF7): 40.3%
